High-throughput results (PubChem)
Neddyl block: inhibitors of cullin neddylation, primary screen, biochemical, TR-FRET, uHTS, NAE and Ubc12. AID 651699, 2012. 360,000 compounds, 0.58% hits. inhibition, % at 25 µM; in the data active = inhibition above about 36%
CSN inh: inhibitors of CSN-mediated cullin deneddylation, primary screen, biochemical, fluorescence polarization, uHTS; COP9 signalosome complex subunit 5 (Homo sapiens), Q92905; Purified CSN, SCF-Nedd8-OG deneddylation; inhibition, % at 12.5 µM; 360,000 compounds, 0.38% hits; AID 651999, 2013;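 active = pattern-corrected inhibition above about 35%, with an unprinted fluorescence ratio check between 0.5 and 1.5, limit read from the data, passing the limit was not always enough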;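 also: 0% = enzyme with substrate and 100% = substrate without enzyme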
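Assay system: HEK293T-derived human Csn5 enzyme; quantity: 0.24 nM enzyme; medium: Tris/NaCl/DTT buffer, pH 7.5; also added: substrate SCFSkp2-Nedd8OG, 10 nM; doses: 12.5 µM compound; schedule: 90 min reaction at room temperature; signal: FP; read-out: % inhibition of substrate cleavage by Csn5; benchmarks: substrate-only high control, full reaction low control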
Rpn11 inh: Rpn11 (PSMD14) deubiquitinase inhibitors, primary screen, biochemical, fluorescence polarization, uHTS; human 26S proteasome, Ub4-pepOG fluorescence polarization; 20S core pre-blocked with epoxomicin; inhibition, % at 20 µM; 360,000 compounds, 0.59% hits; AID 588493, 2011;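 active = inhibition at 20 µM, scaled to each plate's controls, above about 33%, limit read from the data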
Rin1 Abl inh: inhibitors of Rin1-Abl protein binding, primary screen, biochemical, TR-FRET | Tyrosine-protein kinase ABL1 (Homo sapiens) + Ras and Rab interactor 1 (Homo sapiens), … | inhibition, % at 7.35 µM | 360,000 compounds, 0.4% hits; in the data active = inhibition above about 5%, passing the limit was not always enough
TPT1 inh: Candida albicans TPT1 enzyme inhibitors, primary screen, biochemical, fluorescence polarization. tRNA 2'-phosphotransferase TPT1 (Candida albicans SC5314). inhibition, % at 5 µM. AID 1962, 2009. recombinant caTPT1, FP RNA substrate dephosphorylation. 300,000 compounds, 0.81% hits;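 active = inhibition above the mean of all tested compounds plus 3 SD, set per screening campaign, cut at about 24% in these data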;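 also: plate controls were DMSO alone for no effect and ferristatin control at 100 nM for full effect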
HNF4A DNA FP: change in binding of human HNF4A to DNA, primary screen, biochemical, fluorescence polarization, FITC-DNA; Hepatocyte nuclear factor 4-alpha (Homo sapiens), P41235; 1 h; activity change, % at 10 µM; 360,000 compounds, 0.3% hits; AID 1224865, 2016; in the data active = activity change above about 30%, passing the limit was not always enough
* hit, by the source's call; / = not tested or not shown. The list is not random: actives were taken first. Their share in the collection is about 2.4%.

SMILES	Neddyl block	CSN inh	Rpn11 inh	Rin1 Abl inh	TPT1 inh	HNF4A DNA FP
COc1ccc(-c2ccc3c(N)c(C(=O)NC(C)C)sc3n2)cc1OC	39*	-3	2	-2	0	1
Cc1cc(C)cc(NC(=O)COc2coc(CN3CCc4ccccc4C3)cc2=O)c1	2	4	7	1	-1	1
Nc1ncnc2c1ncn2[C@@H]1O[C@H](CNCc2ccccc2)[C@@H](O)[C@H]1O	7	1	-5	-1	/	5
Nc1ncnc2c1ncn2[C@@H]1O[C@H](COS(=O)(=O)O)[C@@H](O)[C@H]1O	69*	-4	-4	1	/	-2
O=C1OCC2=C1C(c1ccc(F)cc1)c1cc3c(cc1N2)OCO3 (configuration not stated)	42*	2	-2	-3	/	1
CC1CC(C)(C)NC(=S)N1CC(=O)N1CCN(Cc2ccc3c(c2)OCO3)CC1 (configuration not stated)	0	3	-5	-10	-4	0
O=C(c1cccc(Br)c1)N1CCCc2ccccc21	7	0	1	-3	-2	-2
O=C(CSc1nnc2scc(-c3ccccc3)n12)Nc1nsc(-c2ccc(Cl)cc2)n1	-112	47*	24	0	3	-7
O=C1O[C@@H](c2ccc(O)cc2)Cc2cccc(O)c21	39*	-4	-3	-3	/	5
COc1ccc(C(=O)NC2CC3CCCC(C2)N3Cc2ccccc2)cc1 (configuration not stated)	-2	-1	-5	1	-2	-8
COc1cccc(CNC(=O)N2CCN(S(=O)(=O)c3ccc(C)cc3)CC2)c1	7	2	-4	2	2	-2
CC(C)N(Cc1nccn1C)C(=O)c1ccc2oc(Cc3ccccc3)nc2c1	-15	-2	4	1	/	-5
COC(OC)C1Nc2ccccc2C(=O)N1c1ccc(F)cc1 (configuration not stated)	43*	10	0	6	/	-6
O=C(NCCCN1CCOCC1)C1CCN(S(=O)(=O)c2cccc(C(F)(F)F)c2)CC1	-30	-1	1	-3	/	0
COc1ccc(/C=N/NC(=O)C(=O)Nc2ccccn2)cc1OC	-17	-3	-5	-3	-1	-2
C(=Cc1c[nH]c2ccccc12)c1ccc2ccccc2n1	/	10	28	-3	/	37*
O=C(Nc1ccccc1C(F)(F)F)NC1(C(=O)N2CCOCC2)CCCCC1	-3	43*	/	4	/	-22
O=C(N/N=C\c1ccc([N+](=O)[O-])o1)c1cncc(Br)c1	-5	4	-6	-1	0	-4
Cn1c(=O)c2nc(Cl)c(-c3ccccc3)nc2n(C)c1=O	11	5	1	-5	-2	0
